# Source: ChEMBL document CHEMBL1152172, “Synthesis and biological activities of novel nonpeptide angiotensin II receptor antagonists based on benzimidazole derivatives bearing a heterocyclic ring” (Bioorg Med Chem, 2008)
# The source made the active and inactive calls. The calls are words filed in the database; no cut-off is given here.
# Key:
# Canis familiaris [1] = test: Antihypertensive activity against angiotensin II-induced pressor response in conscious normotensive Beagle dog assessed as rate of change of mean arterial blood pressure at 2.13 mg/kg, po after 1 hr; assay type: functional, Canis lupus familiaris, Artery
# Summary of the method: (§1)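 Conscious normotensive Beagle dogs, 6–7 per group. Baseline BP and heart rate recorded once stable, then test compound given orally at 2.13 mg/kg. BP and heart rate read 1 h after dosing, then AngII 0.45 µg/kg iv, with waveforms recorded 1 min after injection. Values given as rate of change relative to pre-model baseline (100%), with SEM.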
# Canis familiaris [2] = test: Antihypertensive activity against angiotensin II-induced pressor response in conscious normotensive Beagle dog assessed as decrease in basal heart rate at 2.13 mg/kg, po after 1 hr; assay type: functional, organism-based; parameters: dose 2.13 mg/kg; conditions: Canis lupus familiaris; summary of the method: as §1
# Canis familiaris [3] = test: Antihypertensive activity against angiotensin II-induced pressor response in conscious normotensive Beagle dog assessed as rate of change of mean systolic blood pressure at 2.13 mg/kg, po after 1 hr; assay type: functional, Canis lupus familiaris, Artery; summary of the method: as §1
# Canis familiaris [4] = test: Antihypertensive activity against angiotensin II-induced pressor response in conscious normotensive Beagle dog assessed as rate of change of mean diastolic blood pressure at 2.13 mg/kg, po after 1 hr; assay type: functional, Canis lupus familiaris, Artery; summary of the method: as §1
SMILES,Activity (Canis familiaris [1]),Activity (Canis familiaris [2]),Activity (Canis familiaris [3]),Activity (Canis familiaris [4])
CCCc1nc2c(C)cc(-c3nc4ccccc4n3C)cc2n1Cc1ccc(-c2ccccc2-c2ncn[nH]2)cc1,103.37%,inactive,103.8%,103.14%
CCCc1nc2c(C)cc(-c3nc4ccccc4n3C)cc2n1Cc1ccc(-c2ccccc2C(=O)O)cc1,96.13%,–,95.78%,96.15%
CCCc1nc2c(C)cc(-c3nc4ccccc4n3C)cc2n1Cc1ccc(-c2ccccc2-c2ncc(Cl)[nH]2)cc1,95.43%,Active,95.75%,95.28%
CCCc1nc2c(C)cc(-c3nc4ccccc4n3C)cc2n1Cc1ccc(-c2ccccc2C2=NCCN2)cc1,97.43%,Active,96.75%,95.28%
CCCc1nc2c(C)cc(-c3nc4ccccc4n3C)cc2n1Cc1ccc(-c2ccccc2-c2ncc[nH]2)cc1,98.11%,Active,98.67%,97.96%
